The values below come from ChEMBL document CHEMBL1157144, “Novel 16-membered macrolides modified at C-12 and C-13 positions of midecamycin A1 and miokamycin. Part 1: Synthesis and evaluation of 12,13-carbamate and 12-arylalkylamino-13-hydroxy analogues” (2008).

SMILES strings stand for the structures. Converted amounts (≈) assume the structure as drawn. Where only a bound is given, the exact number is not on record here.

What all share (assay type): functional
The subject of one assay is Moraxella catarrhalis. In words: Antibacterial activity against standard Moraxella catarrhalis after 20 hrs by agar dilution method. Put shortly:
(§1)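 MIC by agar dilution. Strains grown on blood agar plates for seed culture. About 5 µl of a suspension of roughly 10^6 CFU/ml spotted onto Sensitivity disk agar with 5% horse blood. Plates incubated at 37 °C for 20 h, then MIC read.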
For orientation: In agar dilution, organisms are placed on agar that contains the substance at set levels.

Assay [1] deals with Staphylococcus aureus. Description: Antibacterial activity against ermB-inducible resistant Staphylococcus aureus after 20 hrs by agar dilution method. A digest of the protocol:
(§2)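 Agar dilution MIC. The inoculum came from a seed culture in Sensitivity test broth. A 5 µl portion of a cell suspension of about 10^6 CFU/ml was inoculated onto Sensitivity disk agar supplemented with 5% horse blood. Plates were incubated at 37 °C for 20 h, then MIC was read.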

Assay [2] deals with Staphylococcus aureus. Description: Antibacterial activity against ermA-constitutive resistant Staphylococcus aureus after 20 hrs by agar dilution method. A digest of the protocol:
as §2

In assay [3] the test system is Streptococcus pyogenes. Description: Antibacterial activity against standard Streptococcus pyogenes after 20 hrs by agar dilution method. Put shortly: as §1
Assay [4] relates to Streptococcus pneumoniae. Description: Antibacterial activity against ermB-constitutive resistant Streptococcus pneumoniae after 20 hrs by agar dilution method. Put shortly:
(§3)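 Agar dilution MIC. Streptococcal strains were pre-cultured on blood agar plates. A 5 µl portion of a cell suspension of about 10^6 CFU/ml was inoculated onto Sensitivity disk agar supplemented with 5% horse blood. Plates were incubated at 37 °C for 20 h, then MIC was read.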

The test system of assay [5] is Streptococcus pyogenes. Description: Antibacterial activity against mefE efflux-resistant Streptococcus pyogenes after 20 hrs by agar dilution method. A digest of the protocol: as §3
Assay [6] has as its system Streptococcus pneumoniae. Description: Antibacterial activity against mefE efflux-resistant Streptococcus pneumoniae after 20 hrs by agar dilution method. Put shortly:
as §3

The subject of assay [7] is Streptococcus pyogenes. In words: Antibacterial activity against ermB-constitutive resistant Streptococcus pyogenes after 20 hrs by agar dilution method. Put shortly:
as §3

Assay [8] concerns Haemophilus influenzae. Description: Antibacterial activity against standard Haemophilus influenzae after 20 hrs by agar dilution method. A digest of the protocol:
as §1

The test system of assay [9] is Staphylococcus aureus. Description: Antibacterial activity against ermC-inducible resistant Staphylococcus aureus after 20 hrs by agar dilution method. A digest of the protocol: as §2
In assay [10] the test system is Streptococcus pneumoniae. In words: Antibacterial activity against susceptible Streptococcus pneumoniae after 20 hrs by agar dilution method. A digest of the protocol:
as §1

The subject of assay [11] is Staphylococcus aureus. In words: Antibacterial activity against standard Staphylococcus aureus after 20 hrs by agar dilution method. A digest of the protocol: as §2
For assay [12], the system named is Streptococcus pneumoniae. Description: Antibacterial activity against ermB-inducible resistant Streptococcus pneumoniae after 20 hrs by agar dilution method. A digest of the protocol: as §3
Assay [13] deals with Staphylococcus aureus. In words: Antibacterial activity against susceptible Staphylococcus aureus after 20 hrs by agar dilution method. Put shortly:
as §2

Assay [14] relates to Haemophilus influenzae. Description: Antibacterial activity against susceptible Haemophilus influenzae after 20 hrs by agar dilution method. Put shortly:
as §1

Turning to `CCC(=O)O[C@@H]1CC(=O)O[C@H](C)C/C=C/C=C/[C@H](OC(C)=O)[C@H](C)C[C@H](CC=O)[C@H](O[C@@H]2O[C@H](C)[C@@H](O[C@H]3C[C@@](C)(OC(C)=O)[C@@H](OC(=O)CC)[C@H](C)O3)[C@H](N(C)C)[C@H]2O)[C@H]1OC` [MIOCAMYCIN], the MIC in the assay on Moraxella catarrhalis was 0.78 µg/mL (≈ 0.869 µM); against Staphylococcus aureus [1], 1.56 µg/mL (≈ 1.74 µM); with Staphylococcus aureus [2], more than 100 µg/mL; with Streptococcus pyogenes [3], 0.1 µg/mL (≈ 0.111 µM); with Streptococcus pneumoniae [4] it was more than 100 µg/mL; with Streptococcus pyogenes [5], 0.2 µg/mL (≈ 0.223 µM). The MIC with Streptococcus pneumoniae [6] is 0.2 µg/mL (≈ 0.223 µM); with Streptococcus pyogenes [7], more than 100 µg/mL; in the assay with Haemophilus influenzae [8], 3.13 µg/mL (≈ 3.49 µM); against Staphylococcus aureus [9] it was 0.78 µg/mL (≈ 0.869 µM); with Streptococcus pneumoniae [10] it was 0.1 µg/mL (≈ 0.111 µM); against Staphylococcus aureus [11], 0.2 µg/mL (≈ 0.223 µM). Also, the MIC against Streptococcus pneumoniae [12] was 6.25 µg/mL (≈ 6.96 µM); in the assay on Staphylococcus aureus [13], 0.78 µg/mL (≈ 0.869 µM); with Haemophilus influenzae [14], 25 µg/mL (≈ 27.8 µM).
For `CCC(=O)O[C@@H]1CC(=O)O[C@H](C)C[C@H](O)[C@H](N(C)C)/C=C/[C@H](OC(C)=O)[C@H](C)C[C@H](CC=O)[C@H](O[C@@H]2O[C@H](C)[C@@H](O[C@H]3C[C@@](C)(O)[C@@H](OC(=O)CC)[C@H](C)O3)[C@H](N(C)C)[C@H]2O)[C@H]1OC`, the MIC against Moraxella catarrhalis was 1.56 µg/mL (≈ 1.7 µM); in the assay on Staphylococcus aureus [1] it was 1.56 µg/mL (≈ 1.7 µM); against Staphylococcus aureus [2], more than 100 µg/mL; against Streptococcus pyogenes [3] it was 0.2 µg/mL (≈ 0.218 µM); in the assay with Streptococcus pneumoniae [4], more than 100 µg/mL; in the assay on Streptococcus pyogenes [5], 0.39 µg/mL (≈ 0.425 µM). Besides, the MIC was 0.2 µg/mL (≈ 0.218 µM) with Streptococcus pneumoniae [6]; more than 100 µg/mL against Streptococcus pyogenes [7]; 1.56 µg/mL (≈ 1.7 µM) against Haemophilus influenzae [8]; 0.78 µg/mL (≈ 0.851 µM) against Staphylococcus aureus [9]; 0.2 µg/mL (≈ 0.218 µM) in the assay on Streptococcus pneumoniae [10]; 0.78 µg/mL (≈ 0.851 µM) with Staphylococcus aureus [11]. Moreover, the results for the MIC with Streptococcus pneumoniae [12], with Staphylococcus aureus [13] and against Haemophilus influenzae [14] were more than 100 µg/mL, 0.78 µg/mL (≈ 0.851 µM) and 25 µg/mL (≈ 27.3 µM), respectively.
As to `CCC(=O)O[C@@H]1CC(=O)O[C@H](C)C[C@H](O)[C@H](N(C)Cc2ccccc2)/C=C/[C@H](OC(C)=O)[C@H](C)C[C@H](CC=O)[C@H](O[C@@H]2O[C@H](C)[C@@H](O[C@H]3C[C@@](C)(O)[C@@H](OC(=O)CC)[C@H](C)O3)[C@H](N(C)C)[C@H]2O)[C@H]1OC`, the MIC is 0.39 µg/mL (≈ 0.393 µM) with Moraxella catarrhalis; 0.2 µg/mL (≈ 0.201 µM) in the assay on Staphylococcus aureus [1]; more than 100 µg/mL in the assay with Staphylococcus aureus [2]; 0.1 µg/mL (≈ 0.101 µM) in the assay on Streptococcus pyogenes [3]; more than 100 µg/mL in the assay on Streptococcus pneumoniae [4]; 0.39 µg/mL (≈ 0.393 µM) against Streptococcus pyogenes [5]. For the same compound, the MIC is 0.1 µg/mL (≈ 0.101 µM) with Streptococcus pneumoniae [6]; more than 100 µg/mL in the assay on Streptococcus pyogenes [7]; 3.13 µg/mL (≈ 3.15 µM) in the assay with Haemophilus influenzae [8]; 0.39 µg/mL (≈ 0.393 µM) against Staphylococcus aureus [9]; 0.1 µg/mL (≈ 0.101 µM) in the assay with Streptococcus pneumoniae [10]; 0.39 µg/mL (≈ 0.393 µM) in the assay on Staphylococcus aureus [11]. Moreover, the MIC in the assay on Streptococcus pneumoniae [12] amounted to 100 µg/mL (≈ 101 µM); with Staphylococcus aureus [13] it was 0.39 µg/mL (≈ 0.393 µM); with Haemophilus influenzae [14] it was 25 µg/mL (≈ 25.2 µM).
